The source made the active and inactive calls.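 The calls were made as follows: active = half-maximal effective dose for blocking growth of human endothelial cells at most 100 µM; inactive = the rest.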
Each compound was assayed on HUVEC proliferation, viability ATP luminescence (assay: HUVEC proliferation inhibition, dose response, cell-based, ATP luminescence (AID 822);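 also: cells exposed to compound for 72 h before the ATP read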).
Summary of the method: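 Test system: HUVEC; Input: 1250 HUVEC cells seeded per well; Doses: 0.039–20 µM, 0.2% DMSO; Evaluation: % viability versus median cell-only wells, EC50 from 4-parameter fit; Medium: EBM plus 2% FBS; Incubation: compound treatment 72 h, 37 °C; Signal: luminescent ATP measurement with CellTiter-Glo reagent; Plate: collagen-coated multiwell plates.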
For `Cc1cccc(C)c1OCC(=O)N=Nc1c(O)[nH]c2ccc(Br)cc12`, the EC50 was 7.15 µM.
`Cc1ccc2c(c1)c1c(n2CC(O)Cn2c(C)nc3ccccc32)CCCC1` (stereo not given) showed an EC50 of 10.6 µM.
With `CCOC(=O)c1cccc2c1-c1ccccc1/C2=N/O` the EC50 was 1.31 µM.
Compound `O=C(CN1CCCC1)Nc1ccc(-c2nc3cc(NC(=O)CN4CCCC4)ccc3o2)cc1` has an EC50 of 18.9 µM.
With `O=C(C#Cc1cccc([N+](=O)[O-])c1)c1ccccc1` the EC50 was 20.3 µM.
For `COc1ccccc1-c1nnc2n1N=C(c1ccc(O)c(O)c1)CS2`, the EC50 was 0.847 µM.
In the case of `COc1ccc(-c2cn3c(C)c(C(=O)Nc4cccc(NC(C)=O)c4)sc3n2)cc1`, the EC50 is reported as 12.1 µM.
`CCOC(=O)c1cnc(-n2nc(C)cc2C)nc1NCCc1ccccc1` gave an EC50 of 12.7 µM.
Compound `O=C(OCC(=O)N1CCN(C(=O)c2ccco2)CC1)c1cc(-c2ccc(Cl)c(Cl)c2Cl)nc2ccccc12` has an EC50 of 4.16 µM.
With `O=C1CCCc2c1[nH]c1ccc(Br)cc21` the EC50 was > 10 µM (inactive).
With `COc1cccc(C(=O)CSc2nnc(-c3cc(OC)cc(OC)c3)o2)c1` the EC50 was 18.2 µM.
`CCCCCCCCOC(=O)C1=C(C)Nc2nnnn2C1c1cccs1` (stereo not given) gave an EC50 of 6.74 µM.
`Cc1cc(C)cc(OC(=O)CS(=O)c2ccc(C(F)(F)F)cc2[N+](=O)[O-])c1` (stereo not given) gave an EC50 of 18.7 µM.
`COc1ccc(-c2cc(C(=O)Nc3cc(C)n(Cc4ccc(Cl)cc4)n3)no2)cc1OC` gave an EC50 of 9.64 µM.
With `Brc1ccc(-c2csc(NNC3=NCCCCC3)n2)cc1` the EC50 was > 10 µM (inactive).
`CC(C)CC[n+]1ccn(C2=C([O-])c3ccccc3C(=O)/C2=N\S(=O)(=O)c2ccccc2)c1` was tested, and the EC50 was 5.38 µM.
`O=S1(=O)C=C(Sc2nnc(-c3ccccc3)o2)c2ccccc21` was tested, and the EC50 was 4.25 µM.
Work on `COc1ccc(CNC(=O)c2c(N)n(CCCN3CCOCC3)c3nc4ccccc4nc23)cc1` yielded an EC50 of 10 µM.
For `Cn1cc(SCC(=O)Nc2nc3ccccc3s2)c2ccccc21`, the EC50 was 6.29 µM.
For `Fc1ccc2c(Cl)c(-c3nnc(-c4cccs4)o3)sc2c1`, the EC50 was 8.06 µM.
`Cc1cc(/C=C2\C(=N)N3C(SCc4ccccc4)=NSC3=NC2=O)c(C)n1Cc1ccccc1` showed an EC50 of 5.4 µM.
In the case of `Cc1ccc2c(c1)NC(=O)C(CC(=O)NCCCN1CCN(c3cc(Cl)ccc3C)CC1)O2` (stereo not given), the EC50 is reported as 7.12 µM.
Work on `CN1CCN(C(=O)c2ccc(COc3ccc(Cl)cc3Cl)cc2)CC1` yielded an EC50 of 13.3 µM.
Work on `O=c1[nH]c(=O)n(Cc2ccccc2)c2nc(-c3ccco3)cc(C(F)(F)F)c12` yielded an EC50 of 17 µM.
`Cn1c(CNc2cccc(Cl)c2)nnc1SCC(=O)OC1CCCCC1` showed an EC50 of 11.1 µM.
Compound `Cc1ccc(C(C)C)c(OCC(=O)Nc2ccc3c(c2)nc(CN2CCCC2)n3C)c1` has an EC50 of 14.6 µM.
`Cc1cc(C)n(-c2nc(NCCC(C)C)c3c4c(sc3n2)COC(C)(C)C4)n1` gave an EC50 of 14.5 µM.
Compound `Cc1ccc2[nH]c3c(N4CCN(Cc5ccc6c(c5)OCO6)CC4)ncnc3c2c1` has an EC50 of 9.97 µM.
`Cn1c(=O)n(C)c2cc(C(=O)Nc3ccc4c(c3)OCO4)ccc21` gave an EC50 of 11.6 µM.
`N#Cc1c(NCCN)nc(NCc2ccccc2)c2c1CCN(Cc1ccccc1)C2` was tested, and the EC50 was 13.3 µM.
Compound `COc1cccc2sc(Nc3nnc(-c4ccc(F)cc4)o3)nc12` has an EC50 of 0.963 µM.
With `Cc1ccc2oc3c(c(=O)c2c1)C(c1cccc(Br)c1)N(Cc1ccco1)C3=O` (stereo not given) the EC50 was 19.9 µM.
For `CCOC(=O)N1CCN(c2ncnc3c2oc2nc(C(C)C)c4c(c23)CCC4)CC1`, the EC50 was 19.4 µM.
`Nc1c(C(=O)NCc2ccc(F)cc2)c2nc3ccccc3nc2n1CCCN1CCOCC1` gave an EC50 of 10.4 µM.
`CN(c1ccccc1)S(=O)(=O)c1ccc(C(=O)Nc2nnc(-c3ccc(F)cc3)o2)cc1` was tested, and the EC50 was 1.74 µM.
`CC1=C(C(=O)OC2CCCCCCC2)C(c2cc3c(cc2Br)OCO3)CC(=O)N1` (stereo not given) gave an EC50 of 6.99 µM.
`O=C(Cn1c(=O)n(CCCC(=O)NC2CCCC2)c(=O)c2ccccc21)NCCC1=CCCCC1` showed an EC50 of 18.1 µM.
`COc1ccc(C(C[N+](=O)[O-])c2c(-c3ccccc3)cc3ccccn23)cc1` (stereo not given) was tested, and the EC50 was 11.1 µM.
Compound `COC(=O)C1=C(C)N=c2s/c(=C3\C(=O)Nc4ccccc43)c(=O)n2C1c1ccccc1` (stereo not given) has an EC50 of 6.31 µM.
`CC(Nc1nc(N2CCCC2)nc2ccccc12)c1ccccc1` (stereo not given) showed an EC50 of 5.19 µM.
Compound `Cc1nn(Cc2c(Cl)cccc2Cl)c(C)c1NC(=O)c1cc(C(C)C)on1` has an EC50 of 13.6 µM.
With `O=C(Nc1nnc(-c2ccc3c(c2)CCCC3)o1)c1ccc(Cl)cc1Cl` the EC50 was 2.25 µM.
For `c1cc2c3c(cccc3c1)NC1(CCCCCC1)N2`, the EC50 was > 10 µM (inactive).
With `CC(=O)Nc1ccc(S(=O)(=O)N2CCN(c3nc(NC4CCCC4)c4ccccc4n3)CC2)cc1` the EC50 was 4.96 µM.
`C=C(C)COc1ccc(-c2n[nH]c(C)c2-c2ccccc2OC)c(O)c1` showed an EC50 of 13 µM.
For `CCOC(=O)c1c(NC(=O)CSc2nc(C)cc(C)c2C#N)sc(C(C)=O)c1C`, the EC50 was 4.87 µM.
`CCOC(=O)c1sc(NC(=O)CSc2nnnn2-c2ccc(C)c(C)c2)nc1C` gave an EC50 of 6.65 µM.
`N#CC(c1ccccc1)c1ccc2c(C(F)(F)F)cc(C(F)(F)F)nc2n1` (stereo not given) was tested, and the EC50 was 16.7 µM.
`Oc1ccccc1-c1cc(-c2ccccc2Cl)[nH]n1` gave an EC50 of 12.5 µM.
With `O=C(Nc1nnc(-c2ccc3c(c2)OCCO3)o1)c1ccc(Cc2ccccc2)cc1` the EC50 was 4.76 µM.
`O=C(c1ccc(F)cc1)C(CN1CCOCC1)c1ccccc1` (stereo not given) was tested, and the EC50 was 5.11 µM.
With `CCc1ccc(NC(=O)CCc2nc3cccnc3n2Cc2ccc(OC)cc2)cc1` the EC50 was 13.3 µM.
`COCCCn1[nH]c2c3c(ccc2c1=O)C(=O)c1ccccc1C3=O` was tested, and the EC50 was 4.66 µM.
`Cn1cc(/C=N/n2cnc3scc(-c4ccccc4)c3c2=O)c2ccccc21` was tested, and the EC50 was 4.94 µM.
`CCCOc1ccc(-c2nc(C#N)c(NCCCn3ccnc3)o2)cc1` showed an EC50 of 11.3 µM.
`Cc1cc(C)c2c(c1)SC1=NC(c3ccccc3)(C(F)(F)F)NC(=O)N12` (stereo not given) gave an EC50 of 8.47 µM.
`Cc1ccc(-c2nc3cccnc3o2)cc1NC(=O)COc1ccc(C(C)(C)C)cc1` was tested, and the EC50 was 9 µM.
With `Cc1cccnc1Nc1nc(-c2ccc(O)cc2O)cs1` the EC50 was 10.3 µM.
Compound `CCN(CC)c1cc(C)c2cc(NC(=O)c3ccc(Br)o3)ccc2n1` has an EC50 of 11.3 µM.
Compound `N#C/C(=C/c1ccc(N2CCCCCC2)o1)c1ccc(Cl)cc1` has an EC50 of 18.3 µM.
In the case of `COc1cc(/C=c2\s/c(=C(/C#N)C(=O)N3CCCC3)n(-c3ccccc3)c2=O)ccc1O`, the EC50 is reported as 16.3 µM.
`Nc1nc(Nc2cccc3ccccc23)nc(C2CCCC2=O)n1` (stereo not given) gave an EC50 of 11.4 µM.
For `CC1=CC(C)(C)Nc2ccc(OC(=O)c3cccnc3)cc21`, the EC50 was 12.3 µM.
In the case of `CCCc1ccc(-c2cc(NC(=O)CSc3n[nH]c(N)n3)n(-c3ccccc3)n2)cc1`, the EC50 is reported as 8.38 µM.
`CCOC(=O)c1ccc(NC(=O)CCc2nc(-c3ccc(C)cc3)no2)cc1` was tested, and the EC50 was 16.5 µM.
In the case of `Cn1nc(C(C)(C)C)cc1C(=O)NCc1ccc(N2CCCC2=O)cc1`, the EC50 is reported as 16 µM.
For `CCOC(=O)c1ccccc1Nc1cn(C(C)=O)c2ccccc12`, the EC50 was 11.7 µM.
With `O=c1[nH]c2ccccc2n1C1CCN(CCCC(c2ccc(F)cc2)c2ccc(F)cc2)CC1` the EC50 was 2.71 µM.
With `CCCCCCOC(=O)C(C#N)c1nc2ccccc2nc1N1CCN(CC)CC1` (stereo not given) the EC50 was 8.05 µM.
Compound `CC1CCN(S(=O)(=O)c2ccc(NC(=O)Cn3nnc(-c4ccccc4F)n3)cc2)CC1` has an EC50 of 6.62 µM.
For `CCc1cc(-c2n[nH]c(C)c2Oc2ccc(C(C)C)cc2)c(O)cc1O`, the EC50 was 6.36 µM.
In the case of `Oc1ccc(Cl)cc1-c1cc(-c2ccco2)[nH]n1`, the EC50 is reported as 13.7 µM.
In the case of `Cc1nn2c(NCCCN(C)C)c3c(nc2c1-c1ccccc1)CCC3`, the EC50 is reported as 12.2 µM.
In the case of `CCCCn1c(SCC(=O)Nc2cc(NC(=O)c3ccco3)ccc2C)nc2ccccc2c1=O`, the EC50 is reported as 12.2 µM.
Compound `CCOc1ccc2nc(NC(=O)CN3CCC(n4nnc5cc(F)ccc54)CC3)sc2c1` has an EC50 of 8.42 µM.
Work on `CCCc1[nH]nc2c1C(c1ccc(Br)s1)C(C#N)=C(N)O2` (stereo not given) yielded an EC50 of 8.67 µM.
With `Oc1c(C(Nc2ccccn2)c2ccccn2)ccc2cccnc12` (stereo not given) the EC50 was 17.8 µM.
`COc1ccc(S(=O)(=O)Nc2ccc(O)c3ccccc23)cc1` gave an EC50 of 2.45 µM.
`COc1ccc(C(=O)C(CN2CCOCC2)c2ccccc2)cc1F` (stereo not given) gave an EC50 of 7.19 µM.
With `Cc1ccc(C(=O)c2c(C)oc3c2C(=O)C(=O)c2ccccc2-3)cc1` the EC50 was 20 µM.
Work on `O=C(Nc1ccc2nn(-c3ccccc3)nc2c1)c1ccc2c(c1)OCO2` yielded an EC50 of 20.8 µM.
`CC(C)Cn1c(N)c(C(=O)NCc2cccs2)c2nc3ccccc3nc21` was tested, and the EC50 was 10.5 µM.
With `Cc1cc(NC(c2cccnc2)c2ccc3cccnc3c2O)no1` (stereo not given) the EC50 was 6.36 µM.
Work on `CCCOC(=O)c1ccc(Oc2cn[nH]c2-c2ccc(OCC)cc2O)cc1` yielded an EC50 of 9.51 µM.
For `CCCCS(=O)(=O)/C=C\C=C/S(=O)(=O)CCCC`, the EC50 was 5.04 µM.
In the case of `CCC(=O)OCCNc1cc(Sc2nc3ccccc3s2)c2nonc2c1[N+](=O)[O-]`, the EC50 is reported as 14.5 µM.
For `CCOc1cc2nc(-c3ccc(OC)c(OC)c3)nc(N3CCOCC3)c2cc1OC`, the EC50 was 5.27 µM.
`Cc1ccc(S(=O)(=O)c2c(C)nn(C(C)(C)C)c2OC(=O)c2cccs2)cc1` was tested, and the EC50 was 8.95 µM.
`O=[N+]([O-])c1cccnc1N1CCC(c2cc(-c3cccc(C(F)(F)F)c3)n[nH]2)CC1` gave an EC50 of 10.6 µM.
In the case of `CC(=O)Nc1ccc(S(=O)(=O)NC2=C(N3CCN(Cc4ccccc4)CC3)C(=O)c3ccccc3C2=O)cc1`, the EC50 is reported as 6.68 µM.
For `Cc1oc(-c2ccccc2F)nc1CN1CCC(C(=O)NCCC2=CCCCC2)CC1`, the EC50 was 12.4 µM.
With `CCCCc1oc2ccccc2c1C(=O)c1cc(I)c(OCCN(CC)CC)c(I)c1` the EC50 was 5.72 µM.
`CCC(C)[C@@H](NC(=O)OC(C)(C)C)c1nnc(S(=O)(=O)Cc2cccc(C)c2)o1` (stereo not given in full) showed an EC50 of 19.3 µM.
Compound `C=CCn1c(SCC(=O)c2c(N)n(CCC)c(=O)n(C)c2=O)nc2sc(CC)cc2c1=O` has an EC50 of 14.9 µM.
`CCOC(=O)C1=C(Cc2ccc(F)cc2)C(=O)c2ccccc2C1=O` gave an EC50 of 13.6 µM.
Compound `O=C(Nc1ccc(OC(F)F)c(Cl)c1)Nc1ccc2c(c1)OCO2` has an EC50 of 14.8 µM.
Compound `Cc1c(CCOC(=O)C2C3CC4CC(C3)CC2C4)sc[n+]1CC(=O)c1ccc(Br)cc1` (stereo not given) has an EC50 of 11.4 µM.
For `CCCc1nc(SCC(=O)N2CCC(Cc3ccccc3)CC2)c2c(=O)n(C)c(=O)n(C)c2n1`, the EC50 was 10.5 µM.
`Cc1cc(/C=N/n2cnnc2)c(C)n1-c1ccccc1` showed an EC50 of 19.8 µM.
`Cc1ccc2[nH]c(=O)c(C3C(C#N)=C(N)Oc4c3ccc3cccnc43)cc2c1` (stereo not given) gave an EC50 of 9.52 µM.
Work on `COC(=O)c1ccc2c(=O)n(Cc3ccco3)c(SCC(=O)Nc3ccccc3Cl)nc2c1` yielded an EC50 of 4.94 µM.
`O=C(CC1CCCCC1)c1c(O)c2ccccc2oc1=O` was tested, and the EC50 was 4.66 µM.
In the case of `Cc1cccc(CS(=O)(=O)c2nnc([C@H](Cc3ccccc3)NC(=O)OC(C)(C)C)o2)c1`, the EC50 is reported as 9.97 µM.
In the case of `N#Cc1nc(COc2ccc(-c3ccccc3)cc2)oc1NCCCN1CCOCC1`, the EC50 is reported as 10.6 µM.
Work on `COc1c(F)c(F)c(C(=O)Nc2ccc(N3CCN(Cc4ccccc4)CC3)cc2)c(F)c1F` yielded an EC50 of 10.9 µM.
